Results reported in ChEMBL document CHEMBL1772948, “Chemistry and biology of macrolide antiparasitic agents” (J Med Chem, 2011).
pIC50: −log10 of the molar value. Values after ≈ are worked out from the molar mass of the structure shown. Active and inactive are the calls of the source. The calls are words filed in the database; no cut-off is given here.

Columns and labels:
[1] = system: Toxoplasma gondii; assay: Antiparasitic activity against Toxoplasma gondii 2F-1 expressing yellow fluorescent protein infected in HFF after 4 days; format: functional, organism-based; conditions: 2F-1, 96 h
[2] = system: Bacillus subtilis; assay: Antibacterial activity against Bacillus subtilis; format: functional
[3] = system: HFF; assay: Cytotoxicity against HFF after 48 hrs by MTS assay; format: cell-based; conditions: human
In short: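 Low-passage HFF seeded in 96-well plates and incubated 24h at 37 °C, then exposed to varying macrolide concentrations for 2 days; medium replaced with fresh medium plus MTS, 4h at 37 °C, absorbance 490 nm; CC50 = dose reducing viability by 50%.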

[4] = system: Toxoplasma gondii; assay: Antiparasitic activity against yellow fluorescent protein expressing Toxoplasma gondii 2F-1 infected in HFF treated immediately after infection measured after 48 hrs; format: functional, organism-based; conditions: 2F-1, 48 h
[5] = system: Toxoplasma gondii; assay: Antiparasitic activity against yellow fluorescent protein expressing Toxoplasma gondii 2F-1 treated immediately after infection for 48 hrs followed by reinoculated into fresh HFF monolayers measured after 48 hrs; format: functional, organism-based; conditions: 2F-1, 48 h
In short: (§1)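 Two-cycle protocol in HFF at 37 °C, 5% CO2, DMEM with 10% FBS. "0h": compound added with parasites, 48 h. "6h": parasites pre-incubated 6 h, uninvaded parasites removed, fresh medium with compound added, 42 h. Released tachyzoites were then harvested, purified and inoculated into fresh HFF without compound for the 2nd cycle. At least triplicate.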

[6] = system: Toxoplasma gondii; assay: Antiparasitic activity against yellow fluorescent protein expressing Toxoplasma gondii 2F-1 infected in HFF treated 6 hrs after infection measured after 48 hrs; format: functional, organism-based
[7] = system: Toxoplasma gondii; assay: Antiparasitic activity against yellow fluorescent protein expressing Toxoplasma gondii 2F-1 treated 6 hrs after infection for 42 hrs followed by reinoculated into fresh HFF monolayers measured after 48 hrs; format: functional, organism-based; in short: as §1
[8] = system: Toxoplasma gondii; assay: Antiparasitic activity against green fluorescent protein expressing […] deficient Toxoplasma gondii RH infected in HFF at 5 uM treated immediately after infection measured after 48 hrs; format: functional, organism-based
In short: (§2)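 GFP-expressing RHΔhxgprt tachyzoites were grown on HFF on glass coverslips in 12-well plates (2×10^4/well). Compound was added either with the parasites ("0h", 48 h) or after a 6 h pre-infection and medium change ("6h", 42 h). Parasites per vacuole were counted by fluorescence microscopy in at least 50 random vacuoles per well. Three independent experiments.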

[9] = system: Toxoplasma gondii; assay: Antiparasitic activity against green fluorescent protein expressing hwgprt deficient Toxoplasma gondii RH at 5 uM treated immediately after infection for 48 hrs followed by reinoculated into fresh HFF monolayers measured after 48 hrs; format: functional, organism-based; in short: as §1
[10] = system: Toxoplasma gondii; assay: Antiparasitic activity against green fluorescent protein expressing […] deficient Toxoplasma gondii RH infected in HFF at 5 uM treated 6 hrs after infection measured after 48 hrs; format: functional, organism-based; in short: as §2
[11] = system: Toxoplasma gondii; assay: Antiparasitic activity against green fluorescent protein expressing hwgprt deficient Toxoplasma gondii RH at 5 uM treated 6 hrs after infection for 42 hrs followed by reinoculated into fresh HFF monolayers measured after 48 hrs; format: functional, organism-based; in short: as §1
[12] = system: Toxoplasma gondii; assay: Antiparasitic activity against green fluorescent protein expressing hwgprt deficient Toxoplasma gondii RH infected in HFF assessed as reduction of ycf24/UPRT genes copy number ratio at 10 uM […] followed by reinoculated into fresh HFF monolayers measured after 48 hrs by RT-PCR analysis; format: functional
[13] = system: Toxoplasma gondii; assay: Antiparasitic activity against clindamycin-resistant Toxoplasma gondii 4 infected in HFF assessed as reduction of ycf24/UPRT genes copy number ratio at 10 uM treated for 48 hrs after 6 hrs infection followed by reinoculated into fresh HFF monolayers measured after 48 hrs by RT-PCR analysis; format: functional
In short: (§3)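 Tachyzoites were seeded on confluent HFF monolayers in 6-well plates at 2×10^5 per well, in DMEM with 10% FBS and 1% PS at 37 °C, 5% CO2. After 6 h pre-infection, the medium was replaced with medium containing compound for 42 h. Released parasites were reinoculated into fresh HFF without drug for 48 h, collected by centrifugation, and measured by qPCR as the ratio of plastid ycf24 to nuclear UPRT copies. At least triplicate.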

[14] = system: Toxoplasma gondii; assay: (§4) Antiparasitic activity against green fluorescent protein expressing hwgprt deficient Toxoplasma gondii RH infected in HFF assessed as reduction of ycf24/UPRT genes copy number ratio at 1 uM treated for 48 hrs after 6 hrs infection followed by reinoculated into fresh HFF monolayers measured after 48 hrs by RT-PCR analysis; format: functional
[15] = system: Toxoplasma gondii; assay: Antiparasitic activity against clindamycin-resistant Toxoplasma gondii 4 infected in HFF assessed as reduction of ycf24/UPRT genes copy number ratio at 1 uM treated for 48 hrs after 6 hrs infection followed by reinoculated into fresh HFF monolayers measured after 48 hrs by RT-PCR analysis; format: functional
[16] = system: Toxoplasma gondii; assay: as §4, with “0.1” for “1”; format: functional; in short: as §3
[17] = system: Toxoplasma gondii; assay: Antiparasitic activity against clindamycin-resistant Toxoplasma gondii 4 infected in HFF assessed as reduction of ycf24/UPRT genes copy number ratio at 0.1 uM treated for 48 hrs after 6 hrs infection followed by reinoculated into fresh HFF monolayers measured after 48 hrs by RT-PCR analysis; format: functional; in short: as §3
[18] = system: Toxoplasma gondii; assay: Antiparasitic activity against green fluorescent protein expressing […] deficient Toxoplasma gondii RH infected in HFF assessed as parasite doubling time at 5 uM treated immediately after infection measured after 48 hrs; format: functional
In short: (§5)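 HFF were grown on glass coverslips in 12-well plates and infected with 2×10^4 GFP tachyzoites per well. Compound was added with the inoculum; the first cycle ran 48 h, and the second cycle ran in fresh HFF without drug. Parasites per vacuole were counted by fluorescence microscopy, at least 50 random vacuoles per well, to derive doubling time. Three independent experiments.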

[19] = system: Toxoplasma gondii; assay: Antiparasitic activity against green fluorescent protein expressing […] deficient Toxoplasma gondii RH assessed as parasite doubling time at 5 uM treated immediately after infection for 48 hrs followed by reinoculated into fresh HFF monolayers measured after 48 hrs; format: functional; in short: as §5
[20] = system: Toxoplasma gondii; assay: Antiparasitic activity against green fluorescent protein expressing […] deficient Toxoplasma gondii RH infected in HFF assessed as decrease in density of parasitophorous vacuoles at 10 uM treated immediately after infection measured after 24 hrs by microscopic analysis; format: functional, organism-based
In short: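 GFP T. gondii RHΔhxgprt in HFF, compound (10 μM) added either with the inoculum ("0h") or after 6 h pre-infection and washing ("6h"); vacuoles per microscope field scored at 24 h, at least 20 random fields from each of three experiments.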

[21] = system: Toxoplasma gondii; assay: Antiparasitic activity against clindamycin-resistant Toxoplasma gondii 4 infected in HFF assessed as reduction of ycf24/UPRT genes copy number ratio at 10 uM treated for 48 hrs immediately after infection followed by reinoculated into fresh HFF monolayers measured after 48 hrs by RT-PCR analysis; format: functional
In short: (§6)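 Tachyzoites were seeded on confluent HFF in 6-well plates at 2×10^5 per well, in DMEM with 10% FBS and 1% PS at 37 °C, 5% CO2. Compound was added together with the parasite inoculum, and cultures ran 48 h. Harvested tachyzoites were reinoculated into fresh HFF without drug for a second cycle. Parasites were pelleted by centrifugation and the plastid ycf24 to nuclear UPRT copy ratio was read by qPCR (40 cycles, 94 °C 3 s / 60 °C 30 s). At least triplicate.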

[22] = system: Toxoplasma gondii; assay: (§7) Antiparasitic activity against green fluorescent protein expressing […] deficient Toxoplasma gondii RH infected in HFF assessed as reduction of ycf24/UPRT genes copy number ratio at 1 uM treated for 48 hrs immediately after infection followed by reinoculated into fresh HFF monolayers measured after 48 hrs by RT-PCR analysis; format: functional
In short: as §6, with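 “CO2.” for “CO2. Compound was added together with the parasite inoculum, and cultures ran 48 h.”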

[23] = system: Toxoplasma gondii; assay: Antiparasitic activity against clindamycin-resistant Toxoplasma gondii 4 infected in HFF assessed as reduction of ycf24/UPRT genes copy number ratio at 1 uM treated for 48 hrs immediately after infection followed by reinoculated into fresh HFF monolayers measured after 48 hrs by RT-PCR analysis; format: functional
In short: as §6, with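 “CO2.” for “CO2. Compound was added together with the parasite inoculum, and cultures ran 48 h.”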

[24] = system: Toxoplasma gondii; assay: as §7, with “0.1” for “1”; format: functional; in short: as §6
[25] = system: Toxoplasma gondii; assay: Antiparasitic activity against clindamycin-resistant Toxoplasma gondii 4 infected in HFF assessed as reduction of ycf24/UPRT genes copy number ratio at 0.1 uM treated for 48 hrs immediately after infection followed by reinoculated into fresh HFF monolayers measured after 48 hrs by RT-PCR analysis; format: functional; in short: as §6
[26] = system: Toxoplasma gondii; assay: Antiparasitic activity against green fluorescent protein expressing hwgprt deficient Toxoplasma gondii RH infected in HFF assessed as reduction of ycf24/UPRT genes copy number ratio at 10 uM treated for 42 hrs starting 6 hrs after infection followed by reinoculated into fresh HFF monolayers measured after 48 hrs by RT-PCR analysis

Work on `CC[C@H]1OC(=O)[C@H](C)[C@@H](O[C@H]2C[C@@](C)(OC)[C@@H](O)[C@H](C)O2)[C@H](C)[C@@H](O[C@@H]2O[C@H](C)C[C@H](N(C)C)[C@H]2O)[C@](C)(O)C[C@@H](C)CN(Cc2ccccc2)[C@H](C)[C@@H](O)[C@]1(C)O` yielded a pIC50 [1] of 5.70, an MIC [2] of 0.3 µM (≈ 0.248 µg/mL) and a CC50 [3] of 32 µM. For the same compound, the pIC50 [4] was 5.30, the pIC50 [5] was 6.30 and the pIC50 [6] was 5.05. For the same compound, the pIC50 [7] was 6.30, the Activity [8] was “Active” and the Activity [9] was “Active”. The Activity [10] was “Active”, the Activity [11] was “Active” and the Ratio [12] was 6. For the same compound, the Ratio [13] was 5, the Ratio [14] was 5 and the Ratio [15] was 3. It also gave a Ratio [16] of 17, a Ratio [17] of 15 and a Time [18] of 9.5 h. The Time [19] was >16 h, the Activity [20] was “Active” and the Ratio [21] was 11. The Ratio [22] was 7, the Ratio [23] was 8 and the Ratio [24] was 13. The Ratio [25] was 23 and the Ratio [26] was 13.
